A selection: hits, their analogues and other compounds. The true share with any hit is near 2.1%.
AF4-AF9 inh – MLL-AF4/AF9 protein interaction inhibition; AlphaScreen, biotin-AF4 peptide binding to FLAG-AF9; AID 651704; P42568; hit rate 0.47% among 350,000; inhibition, % at 10 µM;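 active means every replicate reaching a set inhibition limit, whatever the replicate mean, cut at about 25% in these data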;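 further: 0% = plate neutral control median and 100% = total signal loss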
Target sequence (P42568 whole entry, looked up): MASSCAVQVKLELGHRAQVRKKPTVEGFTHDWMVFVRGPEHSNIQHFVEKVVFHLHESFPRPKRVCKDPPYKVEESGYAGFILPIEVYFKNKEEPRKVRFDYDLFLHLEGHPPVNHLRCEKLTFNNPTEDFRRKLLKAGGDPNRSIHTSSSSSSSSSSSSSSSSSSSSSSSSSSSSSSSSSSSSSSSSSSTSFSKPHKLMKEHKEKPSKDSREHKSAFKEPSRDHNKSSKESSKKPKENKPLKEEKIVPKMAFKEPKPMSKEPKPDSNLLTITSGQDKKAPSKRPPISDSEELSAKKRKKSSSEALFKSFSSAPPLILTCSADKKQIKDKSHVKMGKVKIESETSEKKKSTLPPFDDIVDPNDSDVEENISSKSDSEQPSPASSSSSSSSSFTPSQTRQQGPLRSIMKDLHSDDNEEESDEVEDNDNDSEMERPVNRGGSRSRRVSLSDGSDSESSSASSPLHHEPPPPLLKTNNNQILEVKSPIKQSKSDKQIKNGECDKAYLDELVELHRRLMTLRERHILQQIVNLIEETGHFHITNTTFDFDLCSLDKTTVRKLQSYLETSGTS
INS-1E GSIS act – primary screen for activators of insulin secretion dependent on glucose, INS-1E cells, GLuc reporter luminescence | INS-1E GLuc reporter insulin secretion, 2-3 h | activation, % at 16.6 µM | hit rate 0.61% among 370,000 | AID 743287;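 active means lowest replicate activation of at least 40%, so every replicate reaches that level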;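 further: 0% = median of neutral control wells and 100% = median of IBMX positive control wells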
Xi reactivation – activators of X-chromosome reactivation in mouse fibroblasts; XiGFP mouse fibroblasts, % GFP-positive cells imaging, 3 d; cells co-treated with 5-aza-dC sensitizer; scaled so ellipticine positive control = 100%; AID 743238; hit rate 0.055% among 360,000; activation, % at 7.58 µM;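 active means mean normalized replicate activation at least 10% and every replicate at or above 10%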;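 further: 0% = median of on-plate neutral control wells and 100% = ellipticine 6 µM median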
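Material: XiGFP fibroblasts, SV40-immortalized. Buffer or medium: DMEM plus 5-aza-dC sensitizer. Compound: single concentration per compound, delivered by pin transfer. Times: 3 days compound exposure. Controls: ellipticine 6 µM.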
PGC1a acetyl inh – lowers PGC1a acetylation signal in U2OS cells. AlphaScreen anti-acetyl-lysine; with virally co-expressed GCN5 acetyltransferase. inhibition, % at 15.6 µM. hit rate 0.17% among 350,000;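 active means every replicate shows inhibition of at least 40%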;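 further: 0% = neutral control wells and 100% = positive control wells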
EWS-Fli block – blocks EWS/Fli oncoprotein-driven transcription; hit rate 0.67% among 350,000; inhibition, % at 12.6 µM; A673 NR0B1-luciferase reporter, viability-normalised;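 active means mean inhibition of at least 50% after viability correction, with every replicate also passing that limit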;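 further: firefly luciferase signal divided by Alamar Blue viability fluorescence both relative to DMSO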
PAX8 inh HTS – PAX8 transcriptional activity inhibition; RMG-I TPO-luciferase reporter, SteadyGlo, 24 h; inhibition, % at 12.6 µM; hit rate 1.2% among 360,000; AID 652154;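 active means mean replicate inhibition at least 60% with every replicate also reaching 60%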;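 further: luciferase light reporting Pax8 driven TPO promoter activity; plate controls were median of neutral control wells for no effect and mitoxantrone controls for full effect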
* hit, by the source's call; ? = inconclusive; . = no result shown.

SMILES	AF4-AF9 inh	INS-1E GSIS act	Xi reactivation	PGC1a acetyl inh	EWS-Fli block	PAX8 inh HTS
CCCCn1c(N)c(N(CCOC)C(=O)c2ccc3c(c2)C(=O)N(c2ccccc2C)C3=O)c(=O)[nH]c1=O	1	34	0	.	-1	-38
O=C(NCC(=O)N1CCCC(C(F)(F)F)C1)c1cccs1 (centres undefined)	33*	19	0	3	-16	-21
O=C(C[C@@H]1CC[C@@H]2[C@H](COC[C@@H](O)CN2C(=O)Cc2ccccc2)O1)NC1CCC1	-1	2	0	4	-3	-5
CN(C)CCN(C(=O)c1cccc2ccccc12)c1nc2cc3c(cc2s1)OCO3	28*	-45	0	-10	.	12
CC(=O)Nc1cccc(C(=O)N/N=C/c2ccc(F)cc2)c1	-1	9	0	1	-57	-125
Cc1ccc2c(CC(=O)OCC(=O)Nc3ccc(Cl)cn3)coc2c1	0	-6	0	.	7	119*
CC(NC(=O)c1ccc([N+](=O)[O-])o1)C12CC3CC(CC(C3)C1)C2 (centres undefined)	5	-27	0	.	18	66*
O=P(CCCCCCCCCP(=O)(c1ccccc1)c1ccccc1)(c1ccccc1)c1ccccc1	.	-27	.	78*	.	80*
C[C@@H]1CN([C@H](C)CO)S(=O)(=O)c2ccc(C#C[C@@H](C)O)cc2O[C@H]1CN(C)Cc1ccc(-c2ccccc2)cc1	-1	-9	-1	4	37	?
COc1ccc(C(=O)NCc2nnc(SCC(=O)NO)n2Cc2ccccc2)cc1	26*	-6	0	12	5	-6
CCOc1cc(/C=N/N=C/c2ccc(O)c(OCC)c2)ccc1O	-5	17	0	-1	14	26
COc1ccc(C#Cc2cccc(-c3nc(C(=O)N4CCN(Cc5ccccc5)CC4)cc4c3[C@H](CCO)N(S(=O)C(C)(C)C)C4)c2)cc1OC (some centres undefined)	.	1	0	.	.	.
CC(=O)N1CCN(c2nc(-c3cccs3)nc3ccccc23)CC1	-2	41*	0	.	1	-10
O=C(C1=C(c2ccccc2)C(=O)c2ccccc2C1=O)c1ccccc1	13	-8	0	.	61*	78*
C[C@@H]1CN([C@@H](C)CO)C(=O)c2cc(NC(=O)c3ccncc3)ccc2O[C@@H](C)CCCCO[C@H]1CN(C)Cc1ccc(C(F)(F)F)cc1	8	-17	0	.	2	51
CCCc1cn(CC[C@@H]2CC[C@H](NC(=O)C3CCC3)[C@@H](CO)O2)nn1	-3	12	0	1	5	-2
CC=Cc1ccc2n(c1=O)C[C@H]1[C@H](CO)[C@@H](C(=O)N[C@@H](C)c3ccccc3)[C@@H]2N1Cc1cccnc1 (mixture of isomers)	.	-7	0	.	0	35
CCOC(=O)c1ccc(NC(=O)CC2S/C(=N/N=C/c3c[nH]c4ccccc34)NC2=O)cc1 (centres undefined)	.	-2	0	.	.	-9
CCN(CC(=O)Nc1c(F)cccc1F)C(=O)c1cc([N+](=O)[O-])ccc1N1CCCCC1	3	-3	0	18	5	80*
CCCC#Cc1ccc([C@@H]2[C@@H](C#N)N(S(=O)(=O)c3cccc(F)c3)[C@H]2CO)cc1	2	-19	0	8	-4	81*
O=C(C[C@H]1CC[C@H](NC(=O)CN2CCOCC2)[C@H](CO)O1)NCCc1ccncc1	-1	11	0	2	0	-17
C[C@H]1CN([C@@H](C)CO)C(=O)CCCn2nncc2CO[C@@H]1CN(C)C(=O)Nc1ccc(C(F)(F)F)cc1	0	-15	0	0	-9	2
O=C(C[C@H]1CC[C@@H]2[C@H](COC[C@H](O)CN2C(=O)c2ccccn2)O1)N1CCN(c2ccccc2)CC1	-10	4	0	-4	-2	7
C[C@H](CO)N1C[C@H](C)[C@@H](CN(C)S(=O)(=O)c2ccc(Cl)cc2)OCCCC[C@H](C)Oc2ccc(NS(=O)(=O)c3ccc(Cl)cc3)cc2C1=O	.	-11	1	-2	13	87*
Cc1cc(Br)cn2c(Cc3cccc(Cl)c3)c(-c3ccco3)nc12	6	4	0	.	2	7
SMILES	AF4-AF9 inh	INS-1E GSIS act	Xi reactivation	PGC1a acetyl inh	EWS-Fli block	PAX8 inh HTS
C[C@H](CO)N1C[C@H](C)[C@@H](CN(C)C(=O)Nc2cccc3ccccc23)Oc2ccc(NC(=O)Nc3ccc(C(F)(F)F)cc3)cc2CC1=O	-21	-11	0	-9	16	47
CCc1nnc(NC(=O)CCS(=O)(=O)Cc2ccccc2)s1	-6	0	0	.	-10	8
Cc1ccc(C#CC[N+]2(CC#Cc3ccc(C)cc3)CCCCC2)cc1	-3	-70	0	.	33	69*
COc1cccc(CNC(=O)c2cccnc2Sc2ccccc2)c1	-3	48*	0	3	.	-16
C[C@H]1CN([C@@H](C)CO)C(=O)c2cccc(NS(=O)(=O)c3ccc(Cl)cc3)c2O[C@H]1CN(C)C(=O)Nc1ccccc1	-8	-13	-1	-18	-9	-1
C[C@@H]1CN([C@@H](C)CO)S(=O)(=O)c2ccc(C#CC(C)(C)O)cc2O[C@@H]1CN(C)C(=O)C1CC1	.	4	-1	2	-2	.
CSc1nc(NC(C)C)nc(N2CCOCC2)n1	.	116*	.	-9	.	.
C[C@@H]1CN([C@H](C)CO)C(=O)c2cc(NS(=O)(=O)c3ccc(F)cc3)ccc2O[C@@H](C)CCCCO[C@@H]1CN(C)CC1CCCCC1	5	-11	0	-22	-17	101*
CCCCCCN1C[C@@H](n2cc(C3CC3)nn2)[C@H](O)C[C@@H]1c1ccc(C)cc1	1	-19	1	-4	-29	-17
COc1ccc(CC2(C)OC(c3ccc([N+](=O)[O-])cc3)=NN2C(C)=O)cc1 (centres undefined)	27*	-42	0	.	15	1
CC(C)NC(=O)Nc1ccc2c(c1)C(=O)N(C)C[C@@H](C)[C@H](CN(C)S(C)(=O)=O)O2	.	-12	0	.	.	.
O=C(C[C@@H]1CC[C@H](NC(=O)CC2CC2)[C@H](CO)O1)NCc1ccc(Cl)cc1	-1	-3	0	-6	-2	3
